This is an account of results in ChEMBL document CHEMBL1165951, “Improved synthesis and in vitro/in vivo activities of natural product-inspired, artificial glutamate analogs” (Bioorg Med Chem, 2010).

The subject of one assay is Mus musculus. The assay is described as follows: Effect on neurological behavior in mouse assessed as induction of hyperactivity at 20 ug, icv up to 50 mins. The class given is functional, organism-based. In outline:
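Racemic analog given to mice as a single intracranial (ICV) injection of 20 μg/mouse. Behaviour was then observed, with the type and duration of any change in activity recorded. Animals were kept according to the NRC Guide for the Care and Use of Laboratory Animals.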

The species entered for assay [1] is Rattus norvegicus. The assay is described as follows: Binding affinity to rat brain AMPA receptor at 10 uM by radioligand displacement assay. In outline:
(§1)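 Radioligand displacement at AMPA, kainate and NMDA ionotropic glutamate receptor sites in rat brain synaptic membranes, with test compound at 1 × 10−5 M.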

The species entered for assay [2] is Rattus norvegicus. The assay is described as follows: Binding affinity to rat brain kainate receptor at 10 uM by radioligand displacement assay. In outline:
as §1

Assay [3] addresses Glutamate NMDA receptor (Rattus norvegicus) (UniProt P35439+Q00959+Q00960+Q00961+Q62645+Q8VHN2+Q9R1M7). The assay is described as follows: Binding affinity to rat brain NMDA receptor at 10 uM by radioligand displacement assay. Put shortly: as §1
In general terms: Displacement assays read how much labelled ligand stays bound in the presence of the test substance.

The species named for assay [4] is Rattus norvegicus. The assay is described as follows: Binding affinity to glutamate receptor in rat hippocampal neurons assessed as reduction of action potential firing frequency at 10 uM by current- and voltage-clump electrophysiological analysis. The class given is tissue-based. The settings on record: Hippocampus. Put shortly:
(§2)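 Cultured hippocampal neurons were recorded by current clamp, read as action potential firing frequency, and by voltage clamp, read as charge transfer during spontaneous excitatory synaptic currents. The value is the percent reduction, n = 3.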

For assay [5], the species on record is Rattus norvegicus. The assay is described as follows: Binding affinity to glutamate receptor in rat hippocampal neurons assessed as reduction of spontaneous excitatory synaptic current at 10 uM by current- and voltage-clump electrophysiological analysis. The class given is tissue-based. The following applies: Hippocampus. In outline:
as §2

Calls of active or inactive are those of the source. The rule behind the calls is not given here.

Regarding `O=C(O)C[C@]12O[C@@H]3[C@@H](O)[C@@H](O)CCN[C@@H]3[C@H]1CN[C@@H]2C(=O)O` (relative stereo), the result with Mus musculus was inactive.
On to `O=C(O)C[C@]12O[C@@H]3[C@@H](O)[C@@H](O)CCO[C@@H]3[C@H]1CN[C@@H]2C(=O)O`, for which the result (in the assay filed under Rattus norvegicus [1]; in the assay filed under Rattus norvegicus [2]; in assay [3]) was inactive. Moreover, the result with Mus musculus was Active.
For `O=C(O)C[C@]12O[C@@H]3CCCCN[C@@H]3[C@H]1CN[C@@H]2C(=O)O` (relative stereo), in the assay with Mus musculus, the result was inactive.
Take `O=C(O)C[C@]12O[C@@H]3CCCCO[C@@H]3[C@H]1CN[C@@H]2C(=O)O`: the outcome (in the assay listed under Rattus norvegicus [1]; in the assay listed under Rattus norvegicus [2]; in assay [3]) was inactive. Besides, the result with Mus musculus was Active.
Regarding `O=C(O)C[C@]12O[C@@H]3CCCN[C@@H]3[C@H]1CN[C@@H]2C(=O)O` (relative stereo), the outcome in the assay on Mus musculus was inactive.
For the compound `O=C(O)C[C@]12O[C@@H]3C=CCCO[C@@H]3[C@H]1CN[C@@H]2C(=O)O` (relative stereo), the outcome in the assay on Mus musculus was Active.
As usually defined, the inhibition is the share of the control response that was lost under treatment. As for `O=C(O)C[C@]12O[C@@H]3C=CCN[C@@H]3[C@H]1CN[C@@H]2C(=O)O` (relative stereo), the inhibition in the assay listed under Rattus norvegicus [4] turned out to be 52%; in the assay listed under Rattus norvegicus [5] it was 31%. In addition, the result in the assay on Mus musculus was inactive.
In the case of `O=C(O)C[C@]12O[C@@H]3[C@@H](O)[C@@H](O)CN[C@@H]3[C@H]1CN[C@@H]2C(=O)O` (relative stereo), the outcome in the assay on Mus musculus was inactive.
Turning to `O=C(O)C[C@]12O[C@@H]3C=CCO[C@@H]3[C@H]1CN[C@@H]2C(=O)O` (relative stereo), in the assay on Mus musculus, the outcome was inactive.
Still for that read-out and setting: the same measure for `O=C(O)C[C@]12O[C@@H]3C=CCCN[C@@H]3[C@H]1CN[C@@H]2C(=O)O` (relative stereo): “inactive”.
Regarding `O=C(O)C[C@]12O[C@@H]3[C@@H](O)[C@@H](O)CO[C@@H]3[C@H]1CN[C@@H]2C(=O)O`, the result (in the assay listed under Rattus norvegicus [1]; in the assay filed under Rattus norvegicus [2]; in assay [3]; with Mus musculus) was inactive.
For the compound `O=C(O)C[C@]12O[C@@H]3CCCO[C@@H]3[C@H]1CN[C@@H]2C(=O)O`, the outcome (in the assay filed under Rattus norvegicus [1]; in the assay filed under Rattus norvegicus [2]; in assay [3]) was inactive. In the assay on Mus musculus, the result was Active.
